In publication PMC5214883 (Molecular cancer therapeutics, 2016):
Non-standard residues stand in square brackets, D forms with d. Residues, ends and D or L forms follow the SMILES beside them. *: point of attachment. Dolaproine = CO[C@@H]([C@@H]1CCCN1)[C@@H](C)C(=O)O; Dil = CC[C@H](C)[C@H](NC)[C@@H](CC(=O)O)OC; X1 = C[C@@H](N*)[C@@H](O)c1ccccc1; NMeV = CN[C@H](C(=O)O)C(C)C

What was measured:
SKRC-52 xenografts [1] = conditions: cited from earlier work
[2] = Linker stability assay in PBS; type: physicochemical; conditions: pH 7.4
[3] = Linker stability assay in mouse serum; type: in vitro ADME
Dose escalation study = experiment: Dose escalation study; parameters: species or system Balb/c nu/nu mice; conditions: female, athymic Balb/c nu/nu, mouse, in vivo
Outline: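 Escalating doses (250 or 500 nmol/Kg) were given as five injections on five consecutive days to […] female athymic Balb/c nu/nu mice aged 8–10 weeks. An acetazolamide-targeted prodrug was compared with an untargeted analogue, with three mice per group.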

SKRC-52 xenografts [4] = experiment: Therapy experiments in mice bearing subcutaneous SKRC-52 tumors; type: in vivo, Balb/c nu/nu mice; conditions: 250 nmol/Kg, ten daily administrations
[5] = system: CAIX-expressing SKRC-52 cells; experiment: In vitro cytotoxicity assay; type: cell-based, human; conditions: read-out: IC50 (cytotoxicity), 72 h, 37 °C, MTS

## CCN(CC)CCNC(=O)c1c(C)[nH]c(/C=C2\C(=O)Nc3ccc(F)cc32)c1C [sunitinib]
SKRC-52 xenografts [1]
  activity against SKRC-52 tumors: did not display any detectable activity

## CC[C@H](C)[C@@H]([C@@H](CC(=O)N1CCC[C@H]1[C@H](OC)[C@@H](C)C(=O)N[C@H](C)[C@@H](O)c1ccccc1)OC)N(C)C(=O)[C@@H](NC(=O)[C@H](C(C)C)N(C)C(=O)OCc1ccc(NC(=O)[C@H](CCCNC(N)=O)NC(=O)[C@@H](NC(=O)CCCCCN2C(=O)CC(SC[C@H](NC(=O)[C@H](CC(=O)O)NC(=O)[C@H](CCCNC(=N)N)NC(=O)[C@H](CC(=O)O)NC(=O)CCCCn3cc(CCCC(=O)Nc4nnc(S(N)(=O)=O)s4)nn3)C(=O)O)C2=O)C(C)C)cc1)C(C)C (some centres unmarked) [Compound 4a]
[2]
  half-life at 100 μg/ml: > 48 h
[3]; degradation profile in mouse serum
  main release product (mass spectrometric analysis): free MMAE
[3]; mouse serum, 37 °C, 6 hours, LC-MS
  conjugate intact after 6 hours in mouse serum: > 70%
[3]; mouse, mouse serum
  half-life: ~7 h
Dose escalation study
  MTD at 5 days: 0.5 µmol/kg
SKRC-52 xenografts [4]
  acute toxicity and body weight: no acute toxicity and no significant weight loss
  durable complete response: One out of five

## CC[C@H](C)[C@@H]([C@@H](CC(=O)N1CCC[C@H]1[C@H](OC)[C@@H](C)C(=O)N[C@H](C)[C@@H](O)c1ccccc1)OC)N(C)C(=O)[C@@H](NC(=O)[C@@H](NC)C(C)C)C(C)C [MMAE, monomethyl auristatin E] (H-[NMeV]V[Dil][Dolaproine]-X1)
[5]
  IC50: 1.5 nM

## COc1cccc2c1C(=O)c1c(O)c3c(c(O)c1C2=O)C[C@@](O)(C(=O)CO)C[C@@H]3O[C@H]1C[C@H]2[C@H](O[C@@H]3[C@@H](OC)OCCN32)[C@H](C)O1 [PNU-159682]
[5]
  IC50: 0.16 nM

## CNC(=O)c1cc(Oc2ccc(NC(=O)Nc3ccc(Cl)c(C(F)(F)F)c3)cc2)ccn1 [sorafenib]
SKRC-52 xenografts [1]
  activity against SKRC-52 tumors: did not display any detectable activity
